# Laboratory results taken from ChEMBL document CHEMBL4371040, “Triazolopyrimidine and triazolopyridine scaffolds as TDP2 inhibitors” (Bioorg Med Chem Lett, 2019).
# Key:
# [1] = Solubility of the compound in DMSO; format: physicochemical
# [2] = Permeability of the compound at 10 uM after 5 hrs by PAMPA; format: ADME; conditions: read-out: permeability
# Summary of the method: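 Parallel artificial membrane permeability assay reported as effective permeability Pe (10−6 cm/s). Pe > 1.5 is taken as high permeability.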
# HepG2 = assay: Cytotoxicity against human HepG2 cells after 72 hrs by MTT assay; format: cell-based; conditions: hepg2, 72 h
# Summary of the method: (§1)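 Compounds tested at 50 μM and 100 μM to give CC50. Two independent experiments were run, each in triplicate.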
# HeLa = assay: Cytotoxicity against human HeLa cells after 72 hrs by MTT assay; format: cell-based; summary of the method: as §1
# [3] = Solubility of the compound in pH 7.4 Tris HCl buffer; format: physicochemical
# [4] = biological target: T1, Tyrosyl-DNA phosphodiesterase 2 (Homo sapiens, UniProt O95551); assay: Inhibition of recombinant human TDP2 using T5PNP as substrate preincubated for 10 mins followed by substrate addition and measured after 30 mins
# T1 sequence (O95551 whole entry): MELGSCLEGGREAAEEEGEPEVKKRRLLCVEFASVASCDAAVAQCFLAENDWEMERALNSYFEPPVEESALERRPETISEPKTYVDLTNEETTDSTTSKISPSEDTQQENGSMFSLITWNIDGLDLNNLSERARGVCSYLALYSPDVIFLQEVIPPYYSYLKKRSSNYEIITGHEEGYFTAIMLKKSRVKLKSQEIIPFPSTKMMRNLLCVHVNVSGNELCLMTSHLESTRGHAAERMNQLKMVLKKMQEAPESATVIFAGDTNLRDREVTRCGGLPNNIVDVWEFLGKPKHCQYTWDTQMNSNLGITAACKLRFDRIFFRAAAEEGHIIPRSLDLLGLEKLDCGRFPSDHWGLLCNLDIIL
Compound,solubility [1],"Papp at 5 h, 10 µM [2]",further results
O=C(Nc1nc2nc(-c3ccccc3)ccn2n1)c1ccc([N+](=O)[O-])cc1,Insoluble,–,–
O=C(Nc1nc2cc(-c3ccccc3)ccn2n1)c1cccc(Cl)c1,–,0.9 ×10⁻⁶ cm/s,CC50 (HepG2): > 100 µM; CC50 (HeLa): > 100 µM
N#Cc1cccc(C(=O)Nc2nc3nc(-c4ccccc4)ccn3n2)c1,Insoluble,–,–
NC1=CC(N)=C2C=CC(=O)N=C2C1=O,–,0.095 ×10⁻⁶ cm/s,IC50 [4]: 1.7 µM

# Further lines, with some results ahead:
solubility [1],"Papp at 5 h, 10 µM [2]",Compound,further results
Soluble,0.16 ×10⁻⁶ cm/s,O=C(Nc1nc2nc(-c3ccccc3)ccn2n1)c1cccc([N+](=O)[O-])c1,solubility [3]: Soluble
Insoluble,–,O=C(Nc1nc2nc(-c3ccccc3)ccn2n1)c1ccccc1,–
–,0.15 ×10⁻⁶ cm/s,O=C(Nc1nc2cc(-c3ccccc3)ccn2n1)c1cccc([N+](=O)[O-])c1,–
–,6.3 ×10⁻⁶ cm/s,O=C(Nc1nc2cc(-c3cccnc3)ccn2n1)c1cccc(Cl)c1,CC50 (HepG2): > 100 µM; CC50 (HeLa): > 100 µM
Insoluble,–,O=C(Nc1nc2nc(-c3ccccc3)ccn2n1)c1cccc(Br)c1,–
Insoluble,–,O=C(Nc1nc2nc(-c3ccccc3)ccn2n1)c1cccc(C(F)(F)F)c1,–
